Tests used:
[1] = target: Cyclin-dependent kinase 2/cyclin A (Homo sapiens) (UniProt P24941+P20248+P78396); assay: Inhibition of CDK2/cyclin A using 5-FAM-GGGPATPKKAKKL-COOH as substrate at 10 uM after 1 hr by IMAP assay; type: protein-complex assay
In short: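 IMAP fluorescence-polarization enzyme assay on CDK2/cyclin A, testing competition at the ATP site. Compounds tested at 10 μM, with purvalanol A at 1 μM as reference. Percent inhibition is the average ± SD of three independent experiments, or the mean of two for some compounds.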

[2] = target: MAP kinase-interacting serine/threonine-protein kinase 2 (Homo sapiens, UniProt Q9HBH9); assay: Inhibition of MNK2 using 5-FAM-TATKSGSTTKNRFVV-NH2 as substrate preincubated for 1 hr prior substrate addition measured after 2 hrs by IMAP assay
Chain of MAP kinase-interacting serine/threonine-protein kinase 2 (Q9HBH9 whole entry): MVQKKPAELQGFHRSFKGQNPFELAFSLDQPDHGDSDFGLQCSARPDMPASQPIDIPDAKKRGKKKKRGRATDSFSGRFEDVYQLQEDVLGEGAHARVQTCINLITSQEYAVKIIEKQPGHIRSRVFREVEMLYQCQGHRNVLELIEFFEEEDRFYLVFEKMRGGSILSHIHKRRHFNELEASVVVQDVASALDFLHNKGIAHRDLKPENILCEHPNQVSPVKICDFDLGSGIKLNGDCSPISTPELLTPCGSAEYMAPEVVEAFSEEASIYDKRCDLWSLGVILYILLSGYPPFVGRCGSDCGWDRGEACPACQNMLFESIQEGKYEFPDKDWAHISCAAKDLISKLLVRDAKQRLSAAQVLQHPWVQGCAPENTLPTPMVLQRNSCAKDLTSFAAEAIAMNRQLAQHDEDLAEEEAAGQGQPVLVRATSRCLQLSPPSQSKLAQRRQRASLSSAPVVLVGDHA

[3] = target: Cyclin-dependent kinase 2/cyclin A (Homo sapiens, UniProt P24941); assay: Inhibition of CDK2/cyclin A using 5-FAM-GGGPATPKKAKKL-COOH as substrate after 1 hr by IMAP assay; type: protein-complex assay
In short: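 IMAP fluorescence-polarization assay on CDK2/cyclin A. IC50 taken from dose–response curves, given as average ± SD of three independent experiments, or the mean of two for one compound.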

| SMILES | inhibition [1] [%] | IC50 [2] [µM] | IC50 [3] [µM] |
| --- | --- | --- | --- |
| COc1cc(O)cc2c1C(=O)O[C@@H](C)CCC[C@@H](O)[C@@H](O)CC/C=C/2 | 10 | > 10 | – |
| C[C@H]1CCC[C@@H](O)[C@@H](O)CCC(=O)Cc2cc(O)cc(O)c2C(=O)O1 | 17 | > 10 | – |
| C[C@H]1C/C=C/CCCC/C=C/c2cc(O)cc(O)c2C(=O)O1 | 17 | 1.61 | – |
| C[C@H]1C/C=C/[C@@H](O)[C@@H](O)CCC(O)Cc2cc(O)cc(O)c2C(=O)O1 (mixture of isomers) | 8 | > 10 | – |
| COc1cc(O)cc2c1C(=O)O[C@@H](C)C/C=C/[C@@H](O)[C@@H](O)CC/C=C/2 | 17 | > 10 | – |
| C[C@@H]1C/C=C/[C@@H](O)[C@@H](O)CC/C=C/c2cc(O)cc(O)c2C(=O)O1 | 64 | > 10 | 19 |
| C[C@H]1C/C=C/[C@H]2OC(C)(C)O[C@H]2CC/C=C/c2cc(O)cc(O)c2C(=O)O1 | 19 | 0.58 | – |
| C[C@H]1CCC[C@@H](O)[C@@H](O)CCCCc2cc(O)cc(O)c2C(=O)O1 | 16 | > 10 | – |
| C[C@H]1CCC[C@@H](O)[C@@H](O)CC/C=C/c2cc(O)cc(O)c2C(=O)O1 | 25 | 1.35 | – |
